Calls of active or inactive are those of the source. The rule behind the calls is not given here.
Legend:
[1] = target: M-phase inducer phosphatase 1 (Homo sapiens, UniProt P30304); assay: Inhibition of CDC25A (unknown origin) expressed in Escherichia coli BL21(DE3) using DIFMUP as substrate preincubated for 20 mins followed by substrate addition measured after 20 mins by phosphatase assay
Procedure, shortened: (§1)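 Phosphatases purified from E. coli and run as for SHP2 E76A: 20 min room-temperature preincubation with compound in 0.1 M sodium acetate pH 5.0, then DIFMUP at each enzyme's Km, 20 min, fluorescence 358/455 nm. Eight 3-fold dilutions in duplicate; IC50 from at least three independent experiments.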

KG-1a = assay: Antiproliferative activity against human KG1a cells at 3 to 6 uM after 2 days by CellTiter-Glo assay; format: functional, cell-based
Procedure, shortened: (§2)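 3000 cells/well in 96-well plates, grown overnight, then inhibitor at indicated concentrations for 2 days (48 h). Viability by CellTiter-Glo; mean±s.d., n=3.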

Homo sapiens [2] = species: Homo sapiens; assay: Selectivity ratio of IC50 for SHP1 (unknown origin) expressed in Escherichia coli BL21(DE3) to IC50 for SHP2 E76A mutant (unknown origin) expressed in Escherichia coli BL21(DE3)
Procedure, shortened: (§3)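 Ratio of IC50 values from one DIFMUP fluorescence assay (Ex/Em 358/455), room temperature, 0.1 M sodium acetate pH 5.0. His-tagged SHP2 E76A (1.5 nM) or counter-phosphatase purified from E. coli, preincubated 20 min with compound (eight 3-fold dilutions), then DIFMUP added for 20 min. DIFMUP was at Km for each counter-phosphatase. Duplicates; IC50 from at least three independent experiments.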

[3] = target: Dual specificity protein phosphatase 3 (Homo sapiens, UniProt P51452); assay: Inhibition of VHR (unknown origin) expressed in Escherichia coli BL21(DE3) using DIFMUP as substrate preincubated for 20 mins followed by substrate addition measured after 20 mins by phosphatase assay; procedure, shortened: as §1
NCI-H1975 = assay: Antiproliferative activity against human NCI-H1975 cells assessed as reduction in colony formation at 2.5 to 10 uM after 2 weeks by soft agar assay; format: functional, cell-based
Procedure, shortened: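 NCI-H1975 cells at 10,000/well in 0.4% agarose over a 1% low-melt agarose base layer (6-well). Inhibitor at varying concentrations, replenished twice weekly. After 2 weeks, colonies stained with iodonitrotetrazolium chloride and counted; mean±s.d., n=3.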

Ramos = assay: Antiproliferative activity against human Ramos cells at 3 to 6 uM after 2 days by CellTiter-Glo assay; format: functional, cell-based; procedure, shortened: as §2
MV4-11 = assay: Antitumor activity against human MV4-11 cells xenografted in BALB/c mouse assessed as tumor growth inhibition at 30 mg/kg administered qd via oral gavage measured twice weekly relative to control; format: functional; conditions: MV4-11, po, read-out: TGI
Procedure, shortened: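 Female BALB/c nude mice given subcutaneous MV4;11 cells (5×10^6, in 50% phenol red-free matrigel in PBS). Once tumours reached about 230 mm³, mice were randomised to vehicle or oral gavage once daily (10 ml/kg). Tumour volume was measured by caliper in two dimensions twice a week, along with body weight. Data given as mean±sem, with significance assessed on day 14.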

MOLM-13 = assay: Antiproliferative activity against human MOLM13 cells at 3 to 6 uM after 2 days by CellTiter-Glo assay; format: functional, cell-based; procedure, shortened: as §2
NCI-H1838 = assay: Antiproliferative activity against human NCI-H1838 cells at 3 to 6 uM after 2 days by CellTiter-Glo assay; format: functional, cell-based; procedure, shortened: as §2
[4] = target: T1, Tyrosine-protein phosphatase non-receptor type 11 (Homo sapiens) (UniProt Q06124); assay: Allosteric inhibition of SHP2 in human A549 cells harboring KRAS mutant assessed as upregulation of YAP Y357 phosphorylation at 5 and 10 uM after 2 hrs by Western blot analysis; format: cell-based
T1 sequence (whole entry): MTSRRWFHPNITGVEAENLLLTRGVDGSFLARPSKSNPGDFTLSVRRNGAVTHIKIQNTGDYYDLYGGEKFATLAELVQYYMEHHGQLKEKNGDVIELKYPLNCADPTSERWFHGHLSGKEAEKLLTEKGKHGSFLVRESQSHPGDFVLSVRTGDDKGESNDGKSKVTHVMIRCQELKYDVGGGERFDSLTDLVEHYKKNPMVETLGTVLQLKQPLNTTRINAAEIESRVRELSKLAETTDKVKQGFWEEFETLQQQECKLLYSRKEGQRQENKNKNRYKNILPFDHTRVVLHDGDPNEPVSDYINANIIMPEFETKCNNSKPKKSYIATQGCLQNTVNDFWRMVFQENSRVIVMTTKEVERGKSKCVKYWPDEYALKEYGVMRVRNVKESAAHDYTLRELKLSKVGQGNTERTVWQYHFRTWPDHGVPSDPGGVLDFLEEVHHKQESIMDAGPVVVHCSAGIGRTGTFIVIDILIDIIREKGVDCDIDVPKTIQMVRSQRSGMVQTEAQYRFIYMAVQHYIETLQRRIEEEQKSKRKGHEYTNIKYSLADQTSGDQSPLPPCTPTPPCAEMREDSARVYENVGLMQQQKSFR

[5] = target: Tyrosine-protein phosphatase non-receptor type 6 (Homo sapiens, UniProt P29350); assay: Inhibition of SHP1 (unknown origin) expressed in Escherichia coli BL21(DE3) using DIFMUP as substrate preincubated for 20 mins followed by substrate addition measured after 20 mins by phosphatase assay; procedure, shortened: as §1
Homo sapiens [6] = species: Homo sapiens; assay: Selectivity ratio of IC50 for LMW-PTP (unknown origin) expressed in Escherichia coli BL21(DE3) to IC50 for SHP2 E76A mutant (unknown origin) expressed in Escherichia coli BL21(DE3); procedure, shortened: as §3
[7] = target: T1, Tyrosine-protein phosphatase non-receptor type 11 (Homo sapiens); assay: Allosteric inhibition of SHP2 in human SF268 cells stably expressing Yap-Luc reporter assessed as reduction in YAP transcriptional activity after 12 hrs by Yap-luciferase reporter gene assay; format: cell-based
THP-1 = assay: Antiproliferative activity against human THP1 cells at 3 to 6 uM after 2 days by CellTiter-Glo assay; format: functional, cell-based; procedure, shortened: as §2
[8] = target: T1, Tyrosine-protein phosphatase non-receptor type 11 (Homo sapiens); assay: Inhibition of SHP2 in human SF268 cells assessed as downregulation of YAP-mediated ANKRD1 gene expression ay 10 to 20 uM after 2 hrs by qRT-PCR analysis; format: cell-based
Procedure, shortened: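 SF268 cells exposed to DMSO, 10 μM or 20 μM inhibitor for 2 h. RNA extracted, reverse-transcribed, and CTGF, CYR61, ANKRD1 and YAP mRNA quantified by qPCR; mean±s.d., n=3.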

Homo sapiens [9] = species: Homo sapiens; assay: Selectivity ratio of IC50 for PTP1B (unknown origin) expressed in Escherichia coli BL21(DE3) to IC50 for SHP2 E76A mutant (unknown origin) expressed in Escherichia coli BL21(DE3); procedure, shortened: as §3
[10] = target: Dual specificity protein phosphatase 6 (Homo sapiens, UniProt Q16828); assay: Inhibition of MKP3 (unknown origin) expressed in Escherichia coli BL21(DE3) using DIFMUP as substrate preincubated for 20 mins followed by substrate addition measured after 20 mins by phosphatase assay; procedure, shortened: as §1
KYSE-520 cell line = assay: Antiproliferative activity against human KYSE520 cells at 3 to 6 uM after 2 days by CellTiter-Glo assay; format: functional, cell-based; procedure, shortened: as §2
NCI-H661 = assay: Antiproliferative activity against human NCI-H661 cells at 3 to 6 uM after 2 days by CellTiter-Glo assay; format: functional, cell-based; procedure, shortened: as §2

Chain of Tyrosine-protein phosphatase non-receptor type 6 (P29350 whole entry): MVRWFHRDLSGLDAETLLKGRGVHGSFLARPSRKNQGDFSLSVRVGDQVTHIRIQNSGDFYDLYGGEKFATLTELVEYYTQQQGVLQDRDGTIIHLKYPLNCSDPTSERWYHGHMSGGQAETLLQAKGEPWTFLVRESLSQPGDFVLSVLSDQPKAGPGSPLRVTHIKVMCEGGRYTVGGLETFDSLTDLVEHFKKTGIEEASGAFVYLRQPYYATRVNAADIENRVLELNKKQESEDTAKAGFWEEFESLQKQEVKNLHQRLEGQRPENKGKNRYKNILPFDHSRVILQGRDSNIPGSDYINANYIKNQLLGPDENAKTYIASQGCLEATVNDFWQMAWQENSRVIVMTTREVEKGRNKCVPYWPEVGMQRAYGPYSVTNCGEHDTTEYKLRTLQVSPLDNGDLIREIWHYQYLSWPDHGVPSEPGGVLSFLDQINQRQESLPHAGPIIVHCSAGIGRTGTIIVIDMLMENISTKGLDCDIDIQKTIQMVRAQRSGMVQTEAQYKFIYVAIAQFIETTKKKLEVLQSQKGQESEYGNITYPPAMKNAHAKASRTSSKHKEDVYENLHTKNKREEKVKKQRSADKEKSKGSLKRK
Chain of M-phase inducer phosphatase 1 (P30304 whole entry): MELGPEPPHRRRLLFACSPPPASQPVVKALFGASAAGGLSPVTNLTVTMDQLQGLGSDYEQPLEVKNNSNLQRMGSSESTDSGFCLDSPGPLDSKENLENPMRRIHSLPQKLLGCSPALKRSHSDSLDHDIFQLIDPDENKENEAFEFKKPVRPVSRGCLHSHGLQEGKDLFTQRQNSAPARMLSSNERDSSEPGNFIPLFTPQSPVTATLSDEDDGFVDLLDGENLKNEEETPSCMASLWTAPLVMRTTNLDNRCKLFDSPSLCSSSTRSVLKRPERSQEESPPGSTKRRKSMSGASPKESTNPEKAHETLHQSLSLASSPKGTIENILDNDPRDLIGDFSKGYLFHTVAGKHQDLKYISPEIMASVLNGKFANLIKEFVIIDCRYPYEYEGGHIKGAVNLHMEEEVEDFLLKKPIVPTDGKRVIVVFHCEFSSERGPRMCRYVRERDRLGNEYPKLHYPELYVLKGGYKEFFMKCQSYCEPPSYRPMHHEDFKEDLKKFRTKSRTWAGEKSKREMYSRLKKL
Chain of Dual specificity protein phosphatase 3 (P51452 whole entry): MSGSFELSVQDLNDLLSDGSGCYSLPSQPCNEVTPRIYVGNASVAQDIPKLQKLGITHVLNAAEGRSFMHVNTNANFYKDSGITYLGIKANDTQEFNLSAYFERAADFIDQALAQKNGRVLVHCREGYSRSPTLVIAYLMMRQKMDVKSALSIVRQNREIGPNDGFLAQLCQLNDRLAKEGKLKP
Chain of Dual specificity protein phosphatase 6 (Q16828 whole entry): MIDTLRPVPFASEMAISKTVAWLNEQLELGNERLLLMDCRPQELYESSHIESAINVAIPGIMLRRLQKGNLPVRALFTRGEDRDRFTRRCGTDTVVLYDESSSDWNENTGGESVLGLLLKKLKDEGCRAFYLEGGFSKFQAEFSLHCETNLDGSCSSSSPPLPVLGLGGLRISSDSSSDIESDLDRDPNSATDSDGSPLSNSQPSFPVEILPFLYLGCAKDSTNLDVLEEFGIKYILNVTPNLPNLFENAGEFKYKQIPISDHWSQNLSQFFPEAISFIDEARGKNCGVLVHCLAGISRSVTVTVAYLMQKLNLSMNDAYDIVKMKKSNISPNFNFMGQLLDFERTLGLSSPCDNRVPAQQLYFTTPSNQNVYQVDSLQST

## CC1(N)CCN(c2nc(-c3ccc4cc(Br)ccc4c3)cs2)CC1
[1]
  IC50: 27.5 µM
KG-1a
  Activity: Active
Homo sapiens [2]
  Ratio IC50: 48
[3]
  IC50: > 100 µM
NCI-H1975
  Activity: Active
Ramos
  Activity: Active
MV4-11
  inhibition in vivo at 30 mg/kg: 56%
MOLM-13
  Activity: Active
NCI-H1838
  Activity: Active
[4]
  inhibition: Active
[5]
  IC50: 34.6 µM
Homo sapiens [6]
  Ratio IC50: > 30
[7]
  inhibition: Dose-dependent effect
THP-1
  Activity: Active
[8]
  inhibition: Active
Homo sapiens [9]
  Ratio IC50: > 30
[10]
  IC50: > 100 µM
KYSE-520 cell line
  Activity: Active
NCI-H661
  Activity: Active

— ChEMBL document CHEMBL4028906, “Allosteric Inhibitors of SHP2 with Therapeutic Potential for Cancer Treatment” (J Med Chem, 2017)
